Laboratory results from ChEMBL document CHEMBL1133503 (J Med Chem, 2000).

What was measured:
Rattus norvegicus [1] = species: Rattus norvegicus; experiment: Bioreduction experiment was conducted by incubation of the sulfoxides with rat liver S-9 fractions in anaerobic conditions (N2, without cofactors); type: functional; set-up: concentration or dose not given beside the values
Procedure, shortened: (§1)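 Rat liver S-9 fraction incubated with sulfoxide at 37 °C for 30 min with shaking. Aerobic vials were left open to air. Anaerobic vials were purged with N2 for 10 min before the compound was injected. Cofactor was NADPH, benzaldehyde, 2-hydroxypyrimidine or acetaldehyde, or none. Controls were boiled S-9 and S-9 without cofactors. For menadione, S-9 was preincubated aerobically with 1 equiv for 30 min, then benzaldehyde was added. Sulfide or sulfone was measured by HPLC or TLC densitometry.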

Rattus norvegicus [2] = species: Rattus norvegicus; experiment: Bioreduction experiment was conducted by incubation of the sulfoxides with rat liver S-9 fractions in anaerobic conditions N2); type: functional; procedure, shortened: as §1
Rattus norvegicus [3] = species: Rattus norvegicus; experiment: Reduction potential (SCE) determined by differential pulse polarography of the sulfoxides […]; type: functional
Rattus norvegicus [4] = species: Rattus norvegicus; experiment: Bioreduction experiment was conducted by incubation of the sulfoxides with rat liver S-9 fractions in anaerobic conditions (N2, benzaldehyde); type: functional; set-up: concentration or dose not given beside the values; procedure, shortened: as §1
[5] = Concentration required to reduce cell survival to 10% of controls using V-79 cells in the clonogenic assay, in aerobic conditions; type: functional; details: Cricetulus griseus, V79
Procedure, shortened: (§2)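 V-79 cells (500 000 per bottle) grown 20 h in MEM with 10% FBS. Hypoxic set gassed 2 h at 37 °C with humidified 95% N2/5% CO2. Drug in ethanol/water or DMF injected through septa. Exposure 3 h under air or hypoxia. Cells trypsinised, counted by trypan blue, 500 plated in triplicate for 6–8 days. Colonies stained with crystal violet, survival relative to solvent control.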

[6] = Hypoxic selectivity expressed as the ratio of IC50 values in air and nitrogen; type: functional
Rattus norvegicus [7] = species: Rattus norvegicus; experiment: Bioreduction experiment was conducted by incubation of the sulfoxides with rat liver S-9 fractions in anaerobic conditions (N2 2-hydroxypyrimidine); type: functional; procedure, shortened: as §1
Rattus norvegicus [8] = species: Rattus norvegicus; experiment: Bioreduction experiment was conducted by incubation of the sulfoxides with rat liver S-9 fractions in anaerobic conditions (N2); type: functional; procedure, shortened: as §1
[9] = Concentration required to reduce cell survival to 10% of controls using V-79 cells in the clonogenic assay, in anaerobic conditions (hypoxic conditions); type: functional; details: Cricetulus griseus, V79; procedure, shortened: as §2
[10] = Concentration of drug required to reduce V-79 cell survival to 50% of controls in a SRB assay; type: functional, cell-based; details: Cricetulus griseus, V79
Procedure, shortened: (§3)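 V-79 cells (about 7 × 10³ per 100 μL) preincubated 24 h, then exposed to drug for 3 h under oxic conditions. Washed 5× with HBSS and grown 48 h more. Fixed with TCA and stained with SRB. Bound dye dissolved in 10 mM Tris, spotted on TLC and read by video densitometry. IC50 is the mean of triplicates in one experiment. Ratio is IC50 of sulfide over sulfoxide or sulfone.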

[11] = Relative cytotoxicity is expressed as the ratio of the IC50 values of the corresponding sulfide to sulfoxide or to sulfone; type: functional, Cricetulus griseus; procedure, shortened: as §3

Structure (SMILES)	Bioreduction (Rattus norvegicus [1])	Bioreduction (Rattus norvegicus [2])	E (Rattus norvegicus [3])	Bioreduction (Rattus norvegicus [4])	IC90 [5]	Selectivity [6]	Bioreduction (Rattus norvegicus [7])	Bioreduction (Rattus norvegicus [8])	IC90 [9]	IC50 [10]	Cytotoxicity [11]
[O-][s+]1c2ccccc2c2ccccc21	0%	0%	1.82 -V	4.4%							
[O-][s+]1c2ccc(N(CCCl)CCCl)cc2c2cc(N(CCCl)CCCl)ccc21	0.6%		1.96 -V	0.6%	4670 µM	3	0.33%	0%	1520 µM		
O=[N+]([O-])c1ccc(S(=O)(=O)c2ccc(N(CCCl)CCCl)cc2)cc1										26.7 µM	0.08
Cl.O=S(=O)(c1ccc(Nc2c3ccccc3nc3ccccc23)cc1)c1ccc(N(CCCl)CCCl)cc1										22.2 µM	0.09
